Measurements as given in ChEMBL document CHEMBL3763017, “Synthesis and evaluation of dual antiplatelet activity of bispidine derivatives of N-substituted pyroglutamic acids” (Eur J Med Chem, 2016).

Legend:
Format in all cases: functional
[1] = test system: Mus musculus; test: Antithrombotic activity in Swiss albino mouse assessed as protection against collagen-epinephrine induced pulmonary thromboembolism at 30 umol/kg, po after 1 hr
Outline: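 Male Swiss albino mice (18–22 g) dosed orally in 0.5% carboxymethyl cellulose 1, 2, 4, 6, 12 or 24 h before challenge. Collagen (150 μg/ml) plus adrenaline (50 μg/ml) injected into the tail vein. Dead or hind-limb-paralysed mice counted over 15 min and expressed as % protection. Ten mice per drug group, five for vehicle.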

[2] = Antiplatelet activity in human platelet rich plasma assessed as inhibition of collagen-induced platelet aggregation at 30 uM preincubated for 5 mins followed by collagen stimulation by turbidimetry
Outline: (§1)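 Human PRP (1×10^8 platelets/ml) from healthy-donor blood spun at 1000 rpm for 10 min. Pre-treated 5 min with compound or 0.4% DMSO vehicle, then agonist added at 37 °C. Light-transmission aggregometry run at least 5–10 min; % aggregation calculated. Single-point screens at 30 μM, n = 3; mean ± SEM.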

[3] = Antiplatelet activity in human platelet rich plasma assessed as inhibition of U46619-induced platelet aggregation at 30 uM preincubated for 5 mins followed by U46619 stimulation by turbidimetry; outline: as §1
[4] = test system: Aorta; test: Inhibition of U46619-induced vasocontraction in Sprague-Dawley rat thoracic aoritc rings at 100 nM (reference value: 89.8 +/- 8.5%); design: scale not given: the % may be the effect or the level left

Row | SMILES | Activity [1] [%] | inhibition at 30 µM [2] [%] | inhibition at 30 µM [3] [%] | Activity [4] [%]
1 | COc1ccc(CN2C(=O)CC[C@H]2C(=O)N2CC3CC(CN(Cc4ccccc4)C3)C2)cc1 | 30 | 10 | – | –
2 | CC(C)(C)OC(=O)N1CC2CC(C1)CN(C(=O)[C@@H]1CCC(=O)N1Cc1cccc3ccccc13)C2 | 30 | 11 | – | –
3 | CC(C)(C)OC(=O)N1CC2CC(C1)CN(C(=O)[C@@H]1CCC(=O)N1Cc1ccccc1Br)C2 | 50 | 2 | – | –
4 | Cc1ccc(CN2C(=O)CC[C@H]2C(=O)N2CC3CC(CN(Cc4ccc(Cl)cc4)C3)C2)cc1 | 35 | 67 | 81 | –
5 | O=C([C@@H]1CCC(=O)N1Cc1c(Cl)cccc1Cl)N1CC2CC(CN(Cc3ccccc3)C2)C1 | 40 | 68 | 85 | –
6 | O=C(O)CCC/C=C\C[C@@H]1[C@H](CNNC(=O)Nc2ccccc2)[C@H]2CC[C@@H]1O2 | – | – | – | 8.4
7 | O=C([C@@H]1CCC(=O)N1Cc1ccc(Cl)cc1)N1CC2CC(CN(Cc3ccccc3)C2)C1 | 30 | 52 | 80 | –
8 | O=C(c1ccccc1)N1CC2CC(C1)CN(C(=O)[C@@H]1CCC(=O)N1Cc1ccccc1Br)C2 | 60 | 25.6 | – | –
9 | O=C([C@@H]1CCC(=O)N1Cc1ccc(Br)cc1)N1CC2CC(CN(Cc3ccccc3)C2)C1 | 40 | 57 | – | –
10 | Cc1ccc(CN2C(=O)CC[C@H]2C(=O)N2CC3CC(CN(Cc4ccccc4)C3)C2)cc1 | 25 | 7 | – | –
11 | Cc1ccc(CN2C(=O)CC[C@H]2C(=O)N2CC3CC(CN(C(=O)OC(C)(C)C)C3)C2)cc1 | 40 | 25 | – | –
12 | Cc1ccc(CN2C(=O)CC[C@H]2C(=O)N2CC3CC(CN(Cc4ccc(Br)cc4)C3)C2)cc1 | 50 | 61 | 52 | –
